In ChEMBL document CHEMBL3588845, “Protozoan Parasite Growth Inhibitors Discovered by Cross-Screening Yield Potent Scaffolds for Lead Discovery” (J Med Chem, 2015):

How the values were obtained:
[1] = Protein binding in plasma (unknown origin) assessed as fraction unbound; type: ADME, cell-free
[2] = system: Trypanosoma brucei; assay: Antiparasite activity against Trypanosoma brucei 427 assessed as growth inhibition incubated for 48 hrs by PrestoBlue based fluorescence assay; type: functional, organism-based; details: Trypanosoma brucei, 427, 48 h
[3] = system: Plasmodium falciparum; assay: Antiparasite activity against drug resistant Plasmodium falciparum C235 assessed as growth inhibition incubated for 72 hrs by SYBR green fluorescence assay; type: functional, organism-based; details: C235, 72 h
[4] = system: Trypanosoma cruzi; assay: Antiparasite activity against Trypanosoma cruzi Tulahuen expressing beta-galactosidase assessed as growth inhibition incubated for 96 hrs by CPRG dye based assay; type: functional, organism-based
[5] = system: Leishmania major; assay: Antiparasite activity against luciferase-expressing Leishmania major amastigotes isolated from infected in mouse RAW264.7 cells assessed as growth inhibition incubated for 96 hrs by luciferase reporter gene assay; type: functional, organism-based; details: RAW264.7, 96 h
[6] = system: Hepatocyte; assay: Intrinsic clearance in rat hepatocytes assessed per 10^6 cells; type: ADME, cell-based
[7] = system: Plasmodium falciparum; assay: Antiparasite activity against drug resistant Plasmodium falciparum W2 assessed as growth inhibition incubated for 72 hrs by SYBR green fluorescence assay; type: functional, organism-based; details: W2, 72 h
[8] = Toxicity against human HepG2 cells incubated for 48 hrs by MTT assay; type: cell-based; details: read-out: TC50
[9] = system: Leishmania major; assay: Antiparasite activity against Leishmania major promastigotes assessed as growth inhibition incubated for 44 hrs by alamar blue dye based fluorescence assay; type: functional, organism-based
[10] = system: Plasmodium falciparum; assay: Antiparasite activity against Plasmodium falciparum D6 assessed as growth inhibition incubated for 72 hrs by SYBR green fluorescence assay; type: functional, organism-based; details: D6, 72 h
[11] = system: Trypanosoma cruzi; assay: Antiparasite activity against Trypanosoma cruzi Tulahuen expressing beta-galactosidase assessed as growth inhibition at 10 uM incubated for 96 hrs by CPRG dye based assay; type: functional; details: read-out: GI
[12] = system: Trypanosoma brucei; assay: Antiparasite activity against Trypanosoma brucei 427 assessed as growth inhibition at 5 uM incubated for 48 hrs by PrestoBlue based fluorescence assay; type: functional; details: Trypanosoma brucei, 427, 48 h; read-out: GI
[13] = Aqueous solubility of the compound; type: physicochemical; details: buffer
Method in brief: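 Aqueous solubility measured as thermodynamic solubility.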

SMILES	Fu [1] [%]	EC50 [2] [µM]	EC50 [3] [µM]	EC50 [4] [µM]	EC50 [5] [µM]	CLH [6] [µL/min]	EC50 [7] [µM]	CC50 at 48 h [8] [µM]	EC50 [9] [µM]	EC50 [10] [µM]	inhibition of growth at 10 µM [11] [%]	inhibition of growth at 5 µM [12] [%]	solubility [13] [µM]
CN1CCCN(S(=O)(=O)c2ccc(-c3ccc4ncc(C#N)c(Nc5ccc(OCc6cccc(F)c6)c(Cl)c5)c4c3)cc2)CC1	< 1	0.35	0.066	0.09	1.6	37.95	0.1	> 15	0.92	0.047			
CN1CCN(S(=O)(=O)c2ccc(-c3ccc4ncnc(Nc5ccc(OCc6cccc(F)c6)c(Cl)c5)c4c3)cc2)CC1					1.6			> 15	2.8	0.027	60		
N#Cc1cnc2ccc(-c3ccc(S(=O)(=O)N4CCOCC4)cc3)cc2c1Nc1ccc(OCc2cccc(F)c2)c(Cl)c1			0.24	> 50	> 15		0.3	> 15	> 15	0.16		15	
N#Cc1cnc2ccc(-c3ccc(S(=O)(=O)N4CCOCC4)cc3)cc2c1Nc1ccc(OCc2ccccc2)c(Cl)c1			0.41	> 50	> 15		0.58	> 15	> 15	0.28		33	
Fc1cccc(COc2ccc(Nc3ncnc4ccc(-c5cccc(N6CCOCC6)c5)cc34)cc2Cl)c1	< 1	0.042		1.8	8			> 15	3	0.23			< 1
CN1CCN(S(=O)(=O)c2ccc(-c3ccc4c(Nc5ccc(OCc6cccc(F)c6)c(Cl)c5)ccnc4c3)cc2)CC1	< 1	0.079	0.039	0.73	1.6		0.042	> 4	1	0.019			
O=S(=O)(c1ccc(-c2ccc3ncnc(Nc4ccc(OCc5ccccc5)c(Cl)c4)c3c2)cc1)N1CCOCC1		1.4			> 15			> 15	0.5	0.26	9.5		
N#Cc1cnc2ccc(-c3cccc(N4CCOCC4)c3)cc2c1Nc1ccc(OCc2cccc(F)c2)c(Cl)c1			0.73	> 50	> 15		1	> 15	> 15	0.48		49	
Fc1cccc(COc2ccc(Nc3nccc4ccc(-c5cccc(N6CCOCC6)c5)cc34)cc2Cl)c1			6.1	> 50	6		19	> 28	> 15	2.6		0.1	
O=S(=O)(c1ccc(-c2ccc3c(Nc4ccc(OCc5ccccc5)c(Cl)c4)ccnc3c2)cc1)N1CCOCC1		0.24	0.018	3.5	> 1.5		0.044	> 3	> 1.5	0.016			
CN1CCN(S(=O)(=O)c2ccc(-c3ccc4nccc(Nc5ccc(OCc6cccc(F)c6)c(Cl)c5)c4c3)cc2)CC1		0.46	> 16	5.3	2		> 16	6.4	0.6	> 16			
CN1CCN(S(=O)(=O)c2ccc(-c3ccc4cnnc(Nc5ccc(OCc6cccc(F)c6)c(Cl)c5)c4c3)cc2)CC1		2	0.38	> 50	> 4		0.43	> 5	> 3.2	0.13			
Fc1cccc(COc2ccc(Nc3nccc4cc(-c5cccc(N6CCOCC6)c5)ccc34)cc2Cl)c1			4.7	> 50	2.2		19	> 28	> 15	2.8		12	
CN1CCCN(S(=O)(=O)c2ccc(-c3ccc4c(Nc5ccc(OCc6cccc(F)c6)c(Cl)c5)nncc4c3)cc2)CC1		0.51	0.045	1.3	1.1		0.064	3.4	0.41	0.029			
O=S(=O)(c1ccc(-c2ccc3nccc(Nc4ccc(OCc5ccccc5)c(Cl)c4)c3c2)cc1)N1CCOCC1	< 1	2.1	0.054	49	3.4	13.93	0.11	> 5	0.2	0.032			< 1
O=S(=O)(c1ccc(-c2ccc3ccnc(Nc4ccc(OCc5ccccc5)c(Cl)c4)c3c2)cc1)N1CCOCC1		> 2.5	4	> 50	> 15		5.5	> 25	> 15	0.87			
CN1CCCN(S(=O)(=O)c2ccc(-c3ccc4ncc(C#N)c(Nc5ccc(OCc6ccccc6)c(Cl)c5)c4c3)cc2)CC1		0.43	0.058	0.95	2.3		0.084	13	1.6	0.058			
CN1CCCN(S(=O)(=O)c2ccc(-c3ccc4cnnc(Nc5ccc(OCc6cccc(F)c6)c(Cl)c5)c4c3)cc2)CC1		0.62	0.18	17	5.6		0.25	14	> 15	0.094			
O=S(=O)(c1ccc(-c2ccc3c(Nc4ccc(OCc5ccccc5)c(Cl)c4)nccc3c2)cc1)N1CCOCC1		0.091	3.4	> 50	> 3		3.4	> 5	> 15	3.4			
CN1CCN(S(=O)(=O)c2ccc(-c3ccc4c(Nc5ccc(OCc6cccc(F)c6)c(Cl)c5)cnnc4c3)cc2)CC1		1	0.025	3.1	2		0.055	> 15	5.7	0.014			
CN1CCCN(S(=O)(=O)c2ccc(-c3ccc4c(Nc5ccc(OCc6cccc(F)c6)c(Cl)c5)cnnc4c3)cc2)CC1	< 1	0.21	0.005	49	0.24	36.72	0.013	15	6.4	0.003			< 1
Fc1cccc(COc2ccc(Nc3cnnc4ccc(-c5cccc(N6CCOCC6)c5)cc34)cc2Cl)c1		1.1	0.69	> 50	> 15		1.5	> 15	> 15	0.54			
CN1CCCN(S(=O)(=O)c2ccc(-c3ccc4ccnc(Nc5ccc(OCc6cccc(F)c6)c(Cl)c5)c4c3)cc2)CC1		0.73	0.1	4.7	2.2		0.27	> 15	1.3	0.086			
N#Cc1cnc2ccc(-c3cccc(N4CCOCC4)c3)cc2c1Nc1ccc(OCc2ccccc2)c(Cl)c1		0.76	0.97	> 50	> 15		0.82	> 15	> 15	0.97			
CN1CCN(S(=O)(=O)c2ccc(-c3ccc4nncc(Nc5ccc(OCc6cccc(F)c6)c(Cl)c5)c4c3)cc2)CC1		0.98	0.14	> 50	1.9		0.29	> 15	> 15	0.13			
CN1CCCN(S(=O)(=O)c2ccc(-c3ccc4nncc(Nc5ccc(OCc6cccc(F)c6)c(Cl)c5)c4c3)cc2)CC1		0.58	0.019	2.2	1.06		0.063	7.3	4.1	0.027			
